Among the data in ChEMBL document CHEMBL2163340, “Fluostatins I-K from the South China Sea-derived micromonospora rosaria SCSIO N160” (J Nat Prod, 2012) are IC50 and MIC values, retold here.

≈ marks a conversion by molar mass, not a printed value.

One assay concerns MCF7. Put plainly: Cytotoxicity against human MCF7 cells by SRB assay. It counts as functional, cell-based. The essentials: (§1)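 Sulforhodamine B assay following a previously described protocol, run on three human tumour lines: MCF-7 (breast adenocarcinoma), NCI-H460 (non-small-cell lung cancer) and SF-268 (glioma). Activity was reported as IC50.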
For orientation: The SRB assay estimates cell density from bound dye.

The subject of the next assay is NCI-H460. Put plainly: Cytotoxicity against human NCI-H460 cells by SRB assay. It counts as functional, cell-based. In a few lines:
as §1

A further assay concerns SF-268. The experiment in a line: Cytotoxicity against human SF268 cells by SRB assay. The assay is classed as functional, cell-based. The essentials:
as §1

In the next assay the test system is Candida albicans. The experiment in a line: Antifungal activity against Candida albicans ATCC 10231 after 18 hrs by broth microdilution method. It counts as functional. The conditions noted are these: ATCC 10231, 18 h. The essentials:
(§2)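 Broth microdilution. Pre-cultures were grown 16 h on a rotary shaker: the bacteria at 37 °C and C. albicans at 28 °C. Each was adjusted with sterile medium to OD600 0.04–0.06, diluted a further 10-fold, and dispensed to plates. Compounds were serially diluted from 64 to 0.125 μg/mL in duplicate. OD600 was read after 18 h. MIC was the lowest concentration completely inhibiting visible growth, taken from two independent experiments.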
(In general: In broth dilution the organism is exposed to a series of concentrations in liquid medium.)

A further assay relates to Bacillus subtilis. Put plainly: Antibacterial activity against Bacillus subtilis SCSIO BS01 after 18 hrs by broth microdilution method. The assay is classed as functional. The conditions noted are these: SCSIO BS01, 18 h. The essentials:
as §2

For a further assay, the system named is Bacillus thuringiensis. The experiment in a line: Antibacterial activity against Bacillus thuringiensis SCSIO BT01 after 18 hrs by broth microdilution method. The assay is classed as functional. The conditions noted are these: SCSIO BT01, 18 h. In a few lines:
as §2

The test system of the next assay is Staphylococcus aureus. Put plainly: Antibacterial activity against Staphylococcus aureus ATCC 29213 after 18 hrs by broth microdilution method. It counts as functional. The conditions noted are these: ATCC 29213, 18 h. The essentials: as §2
The next assay relates to Escherichia coli. The experiment in a line: Antibacterial activity against Escherichia coli ATCC 25922 after 18 hrs by broth microdilution method. The assay is classed as functional. The conditions noted are these: ATCC 25922, 18 h. In a few lines:
as §2

Broadly, the IC50 is the concentration that inhibits the measured activity by half. Read a high IC50 as weaker potency. The MIC is the lowest concentration found to suppress growth. Low values mean a more susceptible organism, high ones a less susceptible organism. For the compound `CC(C)C(=O)O[C@@H]1c2c(cc(O)c3c2C(=O)c2cccc(O)c2-3)C(=O)[C@@]2(C)O[C@@H]12` [FLUOSTATIN D], the IC50 in the assay on MCF7, with NCI-H460 and in the assay on SF-268 was above 100 µM throughout. The MIC against Candida albicans, in the assay on Bacillus subtilis, in the assay with Bacillus thuringiensis, with Staphylococcus aureus and in the assay with Escherichia coli was above 64 µg/mL throughout.
Turning to `C[C@]1(Cl)C(=O)c2cc(O)c3c(c2[C@@H](O)[C@@H]1O)C(=O)c1cccc(O)c1-3` [FLUOSTATIN E], the IC50 in the assay with MCF7, with NCI-H460 and in the assay on SF-268 was above 100 µM throughout. The MIC against Candida albicans, against Bacillus subtilis, in the assay on Bacillus thuringiensis, with Staphylococcus aureus and in the assay with Escherichia coli was above 64 µg/mL each time.
Turning to `CO[C@@H]1c2c(cc(O)c3c2C(=O)c2cccc(O)c2-3)C(=O)[C@@]2(C)O[C@@H]12` [FLUOSTATIN F], the IC50 in the assay on MCF7, with NCI-H460 and with SF-268 was above 100 µM throughout. Further, the minimum inhibitory concentration (MIC) is above 64 µg/mL against Candida albicans; above 64 µg/mL in the assay on Bacillus subtilis; above 64 µg/mL with Bacillus thuringiensis; 32 µg/mL (≈ 94.6 µM) with Staphylococcus aureus; above 64 µg/mL with Escherichia coli.
Regarding `CC(C)C(=O)O[C@@H]1c2c(cc(O)c3c2C(=O)c2cccc(O)c2-3)C(=O)[C@H](C)[C@H]1O` [FLUOSTATIN I], the IC50 in the assay on MCF7, in the assay with NCI-H460 and in the assay with SF-268 was above 100 µM throughout. The MIC in the assay with Candida albicans, in the assay with Bacillus subtilis, against Bacillus thuringiensis, against Staphylococcus aureus and in the assay on Escherichia coli was above 64 µg/mL each time.
Consider `CCC(C)C(=O)O[C@@H]1c2c(cc(O)c3c2C(=O)c2cccc(O)c2-3)C(=O)[C@@]2(C)O[C@@H]12` (some centres not stated) [FLUOSTATIN J], for which the IC50 in the assay with MCF7, in the assay with NCI-H460 and in the assay with SF-268 was above 100 µM throughout. The MIC with Candida albicans, with Bacillus subtilis, against Bacillus thuringiensis, in the assay with Staphylococcus aureus and with Escherichia coli was above 64 µg/mL throughout.
On to `C[C@]1(O)C=Cc2c(cc(O)c3c2C(=O)c2cccc(O)c2-3)C1=O` [FLUOSTATIN K], for which the IC50 in the assay with MCF7, with NCI-H460 and in the assay on SF-268 was above 100 µM each time. Moreover, the MIC in the assay with Candida albicans, in the assay on Bacillus subtilis, in the assay on Bacillus thuringiensis, against Staphylococcus aureus and in the assay with Escherichia coli was above 64 µg/mL throughout.
As for `C[C@]12O[C@H]1[C@H](O)c1c(cc(O)c3c1C(=O)c1cccc(O)c1-3)C2=O` [FLUOSTATINS C], the IC50 in the assay with MCF7, with NCI-H460 and with SF-268 was above 100 µM throughout. The MIC is above 64 µg/mL with Candida albicans; above 64 µg/mL with Bacillus subtilis; above 64 µg/mL in the assay with Bacillus thuringiensis; 16 µg/mL (≈ 49.3 µM) against Staphylococcus aureus; above 64 µg/mL against Escherichia coli.
Consider `Cc1cc(O)c2c3c(ncc2c1)C(=O)c1c(O)cccc1C3=O` [PHENANTHROVIRIDONE], for which the IC50 came out at 0.17 µM in the assay with MCF7, 2.18 µM in the assay with NCI-H460 and 0.09 µM in the assay with SF-268. Further, the MIC against Candida albicans is above 64 µg/mL; in the assay with Bacillus subtilis it was 64 µg/mL (≈ 210 µM); against Bacillus thuringiensis it was 4 µg/mL (≈ 13.1 µM); against Staphylococcus aureus, 0.25 µg/mL (≈ 0.819 µM); against Escherichia coli, 32 µg/mL (≈ 105 µM).
As for `C[C@]1(O)CC(=O)c2c(cc(O)c3c2C(=O)c2cccc(O)c2C3=O)C1` [RABELOMYCIN], the IC50 with MCF7 was found to be 4.28 µM; in the assay on NCI-H460 it was 9.91 µM; in the assay on SF-268, 5.54 µM. For the same compound, the MIC against Candida albicans was above 64 µg/mL; in the assay on Bacillus subtilis, 16 µg/mL (≈ 47.3 µM); in the assay on Bacillus thuringiensis it was 8 µg/mL (≈ 23.6 µM); against Staphylococcus aureus it was 1 µg/mL (≈ 2.96 µM); in the assay on Escherichia coli it was 16 µg/mL (≈ 47.3 µM).
